In brackets after ≈: the same amount, converted by molar mass. Like-named read-outs stand apart in the source and are kept apart here. Values belong to the compound of their own block, whether it stands above or below them.
Columns and labels:
[1] = Thermogravimetric analysis; assay type: physicochemical
In short: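 Thermogravimetric analysis of a 5.0 ± 0.5 mg sample in a ceramic pan under nitrogen at 2 bars. The sample was heated from 20°C to 350°C at 10°C/min to obtain the degradation temperature.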

[2] = test system: tubulin polymerization; settings: cited from earlier work
[3] = Solubility screening of EAPB0503 in oils; assay type: physicochemical
In short: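 5 mg of test compound was added to 1 g of pharmaceutical-grade oil ([…], castor, olive, soybean or sesame). Samples were magnetically stirred for 24 h at 20°C and then checked for complete solubilization.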

[4] = test system: A375 cell line; settings: cited from earlier work
[5] = Saturation solubility of EAPB0503 in solvents by HPLC; assay type: physicochemical; settings: for solubility: thermodynamic from solid
In short: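 Solvents, including purified water, were saturated with solid test compound and centrifuged at 5000 g for 5 min. The supernatant was quantified by HPLC on a C8 column using acetonitrile/2 mM ammonium formate pH 3 at 0.6 mL/min with a 12 min run. The column was held at 20°C and detection was by UV. Calibration used DMSO standards from 50–1000 μg/mL.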

[6] = rats, i.p.; cited from earlier work
[7] = cited from earlier work
[8] = cited from earlier work; remark: listed apart in the source

Degradation temperature (TGA) [1]: 347 °C
Degradation temperature onset (TGA) ([1]; onset): 210 °C
Solubility in Labrafac WL 139 ([3]; Labrafac WL 139): higher than 12 mg/g
solubility at 24 h ([3]; Labrafac WL 1349 (semi-synthetic oil), oil or lipid, thermodynamic from solid): 12 mg/mL (≈ 39.4 mM)
Concentration obtainable in vegetable oils ([3]; castor, olive, soybean and sesame oils): ≤ 1000 µg/mL
Solubilization in vegetable oils ([3]; castor, olive, soybean and sesame oils, 5 mg/mL, room temperature): not complete
Maximum concentration (solubility) ([5]; Purified water): <0.1 mg/mL
solubility ([5]; dimethyl sulfoxide, organic solvent or mixture): 16.6 mg/mL (≈ 54.5 mM)
solubility ([5]; dimethylacetamide, organic solvent or mixture): 24.8 mg/mL (≈ 81.5 mM)
solubility ([5]; phosphate buffered saline, aqueous buffer): < 0.1 mg/mL
solubility ([5]; purified water, water): < 0.1 mg/mL
SMILES: CNc1nc2ccccc2n2c(-c3cccc(OC)c3)cnc12 [EAPB0503, 1-[3-methoxyphenyl]-N-methylimidazo [1,2-a] quinoxalin-4-amine]
Inhibition of the tubulin polymerization [2]: potent inhibition
IC50 ([4]; A375 cell line growth): 200 nM
Fold increase activity compared to EAPB0203 ([4]; in vitro activity, human melanoma cell lines): 9
Bioavailability after intraperitoneal administration [6]: 35%

SMILES: CC(=O)O[C@@]12CO[C@@H]1C[C@H](O)[C@@]1(C)C(=O)[C@H](O)C3=C(C)[C@@H](OC(=O)[C@H](O)[C@@H](NC(=O)OC(C)(C)C)c4ccccc4)C[C@@](O)([C@@H](OC(=O)c4ccccc4)[C@H]21)C3(C)C [docetaxel]
Drug loading in LNC ([7]; encapsulated in LNC): 2 mg/mL

SMILES: COc1cc([C@@H]2c3cc4c(cc3[C@@H](O[C@@H]3O[C@@H]5CO[C@@H](C)O[C@H]5[C@H](O)[C@H]3O)[C@H]3COC(=O)[C@H]23)OCO4)cc(OC)c1O [etoposide]
Water solubility [8]: 0.978 mg/mL
Drug efficiency (encapsulation) in LNC ([7]; formulated in LNC): 56.7 ± 21.3%
Drug loading in LNC ([7]; formulated in LNC): 6.5 ± 3.0 mg/g

SMILES: CC(=O)O[C@H]1C(=O)[C@@]2(C)[C@H]([C@H](OC(=O)c3ccccc3)[C@]3(O)C[C@H](OC(=O)[C@H](O)[C@@H](NC(=O)c4ccccc4)c4ccccc4)C(C)=C1C3(C)C)[C@]1(OC(C)=O)CO[C@@H]1C[C@@H]2O [paclitaxel]
Drug loading in LNC ([7]; encapsulated in LNC): 4 mg/mL
